Experimental data collected from several papers.
Each line is one published result; the experiments were not run side by side.
Target: Serine/threonine-protein kinase Nek11 (NEK11, Homo sapiens, UniProt Q8NG66)
Residues used in one study (Q8NG66 1-645): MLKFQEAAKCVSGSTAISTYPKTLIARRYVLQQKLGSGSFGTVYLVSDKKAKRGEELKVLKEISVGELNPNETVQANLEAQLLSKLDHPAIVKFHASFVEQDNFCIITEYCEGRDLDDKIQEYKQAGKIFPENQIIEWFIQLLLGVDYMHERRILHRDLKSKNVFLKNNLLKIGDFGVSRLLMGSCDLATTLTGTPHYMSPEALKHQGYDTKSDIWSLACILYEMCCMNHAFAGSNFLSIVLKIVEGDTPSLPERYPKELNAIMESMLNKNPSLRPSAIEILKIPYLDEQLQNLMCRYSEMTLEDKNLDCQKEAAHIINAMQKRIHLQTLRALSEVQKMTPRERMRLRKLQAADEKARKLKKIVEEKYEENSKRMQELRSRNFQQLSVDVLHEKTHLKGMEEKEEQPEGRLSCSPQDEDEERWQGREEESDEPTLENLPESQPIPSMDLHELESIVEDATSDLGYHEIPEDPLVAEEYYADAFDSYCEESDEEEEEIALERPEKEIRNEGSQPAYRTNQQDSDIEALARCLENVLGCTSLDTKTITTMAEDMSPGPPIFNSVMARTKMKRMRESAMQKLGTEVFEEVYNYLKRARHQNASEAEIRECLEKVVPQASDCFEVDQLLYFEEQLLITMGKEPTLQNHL

SMILES	read-out	mode	technique	tested at	quantity	result
Cc1ccc(Nc2nccc(N(C)c3ccc4c(C)n(C)nc4c3)n2)cc1S(N)(=O)=O	enzyme activity	inhibitor		10 µM	inhibition	23%
O=C1Nc2ccc(Cl)cc2C1=Cc1cc(Cl)c(O)c(Cl)c1	cell-free assay			0.5 µM	remaining signal	104%
Cc1cnc(NC2CCOCC2)nc1-n1cnc(C(=O)NC(CN)c2cc(F)cc(Cl)c2)c1 (centres unmarked)	enzyme activity	inhibitor	radiometric	1 µM	remaining activity	81%
Clc1ccc(Nc2nnc(Cc3ccncc3)c3ccccc23)cc1	cell-free assay			0.5 µM	remaining signal	87%
CS(=O)(=O)N1CCCC(NC(=O)[C@H](CCC2CCCCC2)NC(=O)c2ccc(CNc3ncnc4c3nnn4-c3ccccc3)cc2)C1 (some centres unmarked)	cell-free assay		competition with immobilised ligand	0.1 µM	remaining binding	100%
CNC(=O)c1cc(Oc2ccc(NC(=O)Nc3ccc(Cl)c(C(F)(F)F)c3)cc2)ccn1	enzyme activity	inhibitor		0.3 µM	inhibition	5%
O=C(O)[C@H]1[C@H](Cn2nnc3ccccc3c2=O)CC[C@@H]1C(=O)c1ccc(OCCC2CCOCC2)cc1	cell-free assay		competition with immobilised ligand	1 µM	remaining binding	100%
O=C(Nc1cnn(-c2csc(C(=O)NC3COC3)c2)c1)Nc1c(F)cccc1Cl	enzyme activity	inhibitor		5 µM	remaining activity	89.5%
CC(C)(C)c1nc(-c2cccc(NS(=O)(=O)c3c(F)cccc3F)c2F)c(-c2ccnc(N)n2)s1	enzyme activity	inhibitor	radiometric	1 µM	remaining activity	1%
CC1=C(C#N)C(c2ccc3c(c2)c(NC(=O)c2ccccc2C)nn3C)C(C#N)=C(C)N1	cell-free assay		competition with immobilised ligand	1 µM	remaining binding	96%
CCN(CC)CCNC(=O)c1c(C)[nH]c(/C=C2\C(=O)Nc3ccc(F)cc32)c1C	enzyme activity	inhibitor		0.3 µM	inhibition	16%
Cc1cc(NC(=O)c2cccc3cc(-c4cccc5[nH]nc(N)c45)ccc23)ccc1F	enzyme activity	inhibitor		0.1 µM	activity vs control	91%
CN1CCN(c2cnc3c(C4CCN(C(=O)c5ccc(OC(F)(F)F)cc5N)CC4)ncnc3c2)CC1	cell-free assay		competition with immobilised ligand	1 µM	remaining binding	100%
C[C@@H]1CCN(C(=O)CC#N)C[C@@H]1N(C)c1ncnc2[nH]ccc12	cell-free assay	inhibitor		0.5 µM	remaining signal	91.7%
Cc1ccc(C(=O)Nc2ccc(CN3CCN(C)CC3)c(C(F)(F)F)c2)cc1C#Cc1cnc2cccnn12	enzyme activity	inhibitor		23.5 nM	remaining activity	83%
O=C1NC(=O)c2cc(Nc3ccc(F)cc3)c(Nc3ccc(F)cc3)cc21	cell-free assay			0.5 µM	remaining signal	103%
COc1cc(-c2cn(C3CCc4c(F)cccc4N(CC(F)(F)F)C3=O)nn2)ccc1-n1cnc(C)c1 (centres unmarked)	cell-free assay		competition with immobilised ligand	1 µM	remaining binding	100%
Cc1ccc(NC(=O)c2ccc(C)c(C(F)(F)F)c2)cc1C#Cc1nn(C2CCC(O)CC2)c2ncnc(N)c12 (centres unmarked)	cell-free assay			10 µM	remaining signal	50%
CCC(=O)N[C@H]1CC[C@@H](C(=O)N(C)c2ccc(-c3nc4ccccc4o3)cc2)C1	cell-free assay		competition with immobilised ligand	1 µM	remaining binding	86%
CCN(CC)c1ccc(C2=NNC(=O)CC2C)cc1[N+](=O)[O-] (centres unmarked)	enzyme activity	inhibitor		10 µM	remaining activity	114%
